Screening results from PubChem.
APP 5UTR inh: APP translation inhibition; SH-SY5Y APP 5'UTR-luciferase reporter, luminescence; inhibition, % at 2 µM; hit rate 0.82% among 190,000;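 active = inhibition above a set limit, derived from the sample mean plus 3 SD, cut at about 45% in these data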
MT stabilize HCS: stabilizes microtubules in HeLa cells; HeLa tubulin immunostaining HCS, 24 h; share of cells brighter than vehicle mean+2SD; % tubulin-high responders, % at 10 µM; hit rate 0.83% among 200,000; AID 2205;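 active = plate Z-score above 3 for both tubulin-high and condensed-nucleus cell shares, with cell loss under 80%, at 10 µM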;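 also: anti alpha tubulin signal scored within the nucleus-defined area of each cell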
bCat nuc transl: modulators of beta-catenin nuclear translocation. HeLa beta-catenin nuclear translocation, immunofluorescence imaging. nuclear translocation activity, % at 5 µM. hit rate 0.3% among 190,000. AID 1665;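 active = nuclear translocation activity above 50% at 5 µM, with a well cell count of 50 or more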;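 also: per-cell ratio of nuclear to cytoplasmic median beta-catenin stain intensity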
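System: HeLa cells, endogenous beta-catenin; compound dosing: 5 µM primary single dose, 0.1% DMSO, 0.02–20 µM confirmation series; incubation: 24 h compound exposure at 37°C, 5% CO2; signal: beta-catenin immunofluorescence imaging with DAPI; evaluation: % activation, nuclear-to-cytoplasmic median beta-catenin signal ratio per cell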
BaF3 tox: counter-screen for JAK2V617F inhibitors: parental Ba/F3 viability inhibitors; CellTiter-Glo ATP luminescence; inhibition, % at 5.6 µM; hit rate 1.1% among 220,000; AID 1486;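 active = inhibition above a per-campaign cutoff, the mean inhibition of all tested compounds plus 3 SD, cut at about 27% in these data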
Lmaj promast: inhibitors of Leishmania major promastigote growth; inhibition, % at 10 µM; hit rate 9% among 200,000; AID 1063; Leishmania major promastigotes, resazurin fluorescence viability; in the data active = inhibition above about 50%;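 also: promastigotes grown with compound for 44 hours at 28 °C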
Ba/F3 V617F tox: reduce viability of Ba/F3 cells dependent on JAK2V617F; Ba/F3 EpoR-JAK2V617F viability, ATP luminescence; hit rate 1.1% among 220,000; inhibition, % at 5.6 µM;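 active = inhibition above the campaign mean plus 3 SD over all tested compounds, cut at about 24% in these data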;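 also: cytokine-independent growth of Ba/F3 cells driven by EpoR plus mutant JAK2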
BaF3 tox 2: parental Ba/F3 viability inhibition for JAK2V617F counter-screen; shares compounds with Ba/F3 V617F tox; CellTiter-Glo luminescence; cells kept alive by added IL-3; inhibition, % at 5.6 µM; hit rate 31% among 580;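 active = cell growth inhibition above the hit limit set in the earlier mutant JAK2 cell screen, cut at about 27% in these data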
JAK2V617F conf: Ba/F3 EpoR-JAK2V617F viability loss, confirmation; shares compounds with Ba/F3 V617F tox; CellTiter-Glo luminescence; inhibition, % at 5.6 µM; hit rate 66% among 580; AID 1521;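 active = mean inhibition above the hit cutoff derived in the earlier primary screen, cut at about 25% in these data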;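 also: higher means lower luminescence from reduced cell ATP and viability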
Hits are given with their value; – = inactive; · = no result given. Compounds with a hit are over-represented: about 9.6% of the library has one in this group of screens.

SMILES	APP 5UTR inh	MT stabilize HCS	bCat nuc transl	BaF3 tox	Lmaj promast	Ba/F3 V617F tox	BaF3 tox 2	JAK2V617F conf
CCOC(=O)C(C)Oc1cccc2c(=O)n(CC(=O)NCc3ccc(F)cc3)ccc12 (configuration not stated)	·	·	106	–	·	29	62	97
O=C(Nc1ccc(N2CCN(C(=O)c3ccc(Cl)cc3)CC2)cc1)c1ccc2c(c1)OCCO2	–	–	·	–	–	–	·	·
CN(C)CCN(C)Cc1ccc2c(c1)Cc1ccccc1-2	·	·	–	·	·	·	·	·
CC1CN(C(=O)c2ccc(COc3ccc4ccccc4c3)o2)CC(C)O1 (configuration not stated)	–	–	–	–	–	–	·	·
CC(=O)c1ccc(Sc2nnnn2-c2ccccc2)c([N+](=O)[O-])c1	–	–	–	–	100	44	–	83
CC1=C(C#N)c2nc(N)c(C#N)c(C)c2/C1=C\c1ccc(OCC(=O)O)c(Cl)c1	·	·	–	–	·	–	·	·
COc1ccc(-c2[nH]ncc2CNCCn2cccn2)c(F)c1	–	–	–	–	–	–	·	·
CC(C)(C)NC(=O)CN(C(=O)CS(=O)CC(=O)Nc1ccc(F)cc1)c1ccc(Cl)cc1 (configuration not stated)	–	–	–	–	–	–	·	·
Cc1cc(C)c2nc(SCC(=O)N3CC(=O)Nc4ccccc43)c(C#N)cc2c1	96	–	–	–	–	67	97	99
O=S(=O)(c1cccs1)N1CCN(c2ccc(O)cc2)CC1	·	·	–	–	·	66	–	60
Nc1ccc2nc(-c3cc(Cl)c(N)c(Cl)c3)[nH]c2c1	–	–	–	–	–	24	31	53
Cc1cc(=O)oc2cc(OCC(O)CN3CCN(c4ccc(F)cc4)CC3)ccc12 (configuration not stated)	–	–	–	–	–	–	·	·
CC(C)NC(=O)CCCC(=O)NC(C)C	–	–	·	–	–	–	·	·
OC1(c2ccc(OC(F)F)cc2)CSC(=Nc2cccnc2)N1C1CC1 (configuration not stated)	–	–	–	–	–	29	–	31
COc1cc(C(=O)OCC(C)=O)ccc1OCc1c(C)noc1C	–	31	–	–	–	39	–	26
COc1ccc(OCCCC(=O)Nc2cccc(C(C)=O)c2)cc1	–	–	–	–	–	73	–	–
Cn1nc(C(F)(F)F)c2cc(NC(=O)OCc3ccc(F)cc3)sc21	–	–	–	–	–	–	·	·
Cc1ccc(NC(=O)C2=C(c3ccccc3)S(=O)(=O)CCS2(=O)=O)cc1	93	–	–	–	–	71	40	99
N#Cc1ncc(-c2ccc3c(c2)OCCOCCOCCOCCOCCO3)nc1C#N	–	–	–	–	96	34	–	43
Cc1c(S(=O)(=O)N2CCCC(C(=O)O)C2)cnn1C (configuration not stated)	–	–	–	–	–	–	·	·
O=C(O)c1cccc(N2C(=O)/C(=C/c3ccc(SCc4ccc(Cl)cc4)o3)SC2=S)c1	–	–	–	–	–	–	·	·
NC(=O)c1cc2c3ccccc3ccn2c1-c1ccccc1	·	·	102	–	·	70	63	95
COc1ccc(NC(=O)/C(Cl)=C(/Cl)S(=O)(=O)Cc2ccc(C)cc2)cn1	86	–	·	–	–	33	88	98
NC(=O)CC(NC(=O)Cc1ccc(Br)cc1)c1ccc(NCCc2ccc(F)cc2)c([N+](=O)[O-])c1 (configuration not stated)	·	·	–	·	·	·	·	·
Cc1ccc(C)c(-c2nc3ccc(N)cc3[nH]2)c1	–	–	·	–	–	33	35	54
SMILES	APP 5UTR inh	MT stabilize HCS	bCat nuc transl	BaF3 tox	Lmaj promast	Ba/F3 V617F tox	BaF3 tox 2	JAK2V617F conf
NC(=O)c1snnc1-c1ccccc1	·	·	–	–	·	–	·	·
O=C(CN1C(=O)NC2(CCCCCC2)C1=O)Nc1ccc2c(c1)CCC2	–	–	–	–	–	–	·	·
Cc1cc(SCC(=O)Nc2cccc(S(=O)(=O)NC3=NCCCCC3)c2)c(C)cc1Br	–	–	–	–	–	26	–	31
O=C(c1nnsc1S(=O)(=O)c1ccc(Cl)cc1)N1CCOCC1	–	–	–	–	100	76	45	75
CCOc1cc(Br)ccc1S(=O)(=O)NCc1ccccc1	–	–	–	–	–	101	–	–
COc1ccc([N+](=O)[O-])cc1NC(=O)c1ccc(CN(c2ccccc2)S(C)(=O)=O)cc1	–	–	–	–	–	–	·	·
CC(=O)C1=C(O)CC(C)(C)CC1=NCCc1nc2ccccc2[nH]1	–	–	–	–	–	102	–	–
Cn1[nH]c(C(F)(F)F)cc1=O	–	–	–	–	–	–	·	·
Cc1csc2nc3cc(C(N)=O)ccc3c(=O)n12	·	·	–	·	·	·	·	·
O=C(Nc1ccc(-c2csc(Nc3ccccc3)n2)cc1)c1cc([N+](=O)[O-])cc(C(F)(F)F)c1	·	·	–	·	·	·	·	·
CNc1cc(C(F)(F)F)nc(-c2ccccn2)n1	–	–	–	–	–	–	·	·
Cc1ccc(/C=C2/CCc3c([nH]c4ccccc34)C2=O)cc1	–	–	–	–	–	–	·	·
O=C(CCl)N=c1sccn1Cc1ccccc1Cl	·	·	–	–	·	99	–	99
CC(Sc1ncc(C(F)(F)F)cc1Cl)C(=O)NC(N)=O (configuration not stated)	–	–	–	–	–	39	–	–
Cc1nc([N+](=O)[O-])c(Sc2nc3ccccc3n2C)n1Cc1ccccc1	–	–	–	–	96	28	–	92
Cc1ccc(S(=O)(=O)NCc2ccc(C(=O)N(C)CCC#N)cc2)cc1	·	–	–	–	–	93	–	–
C#CCOCCOCCOCCNc1nc(N2CCN(C(=O)[C@H]([C@@H](C)CC)n3cc([C@@H](N)CO)nn3)CC2)nc(N2CCN(C(=O)[C@H](CCCCN)n3cc([C@@H](N)CC(C)C)nn3)CC2)n1	–	–	–	–	–	–	·	·
Nc1nnc(Sc2ccc(Cl)cc2[N+](=O)[O-])s1	–	–	–	–	–	65	–	–
CC(C)(C)/C(O)=C/c1nc2cc(Cl)ccc2oc1=O	·	·	–	–	·	37	–	78
Cn1c(=O)c2cc(S(=O)(=O)N3CCC(c4ccccc4)CC3)ccc2n(C)c1=O	–	–	–	–	–	–	·	·
Cc1cc(NC(=O)c2cc(-c3ccc(C)c(C)c3)nc3ccccc23)no1	–	–	·	–	–	63	–	–
COC(=O)COc1cccc2c(=O)n(CC(=O)NCc3ccc(F)cc3)ccc12	73	20	–	–	–	74	–	86
c1ccc(CCNc2nc(-c3ccccn3)nc3ccccc23)cc1	·	·	–	–	·	58	–	88
O=C(CC1C(=O)NCCN1Cc1cccc(Oc2ccccc2)c1)NCCc1cnccn1 (configuration not stated)	–	–	–	–	–	–	·	·
COc1ccc(OCC(=O)Nc2c3c(nn2C(C)(C)C)CSC3)cc1	–	–	–	–	–	–	·	·
CCOC(=O)C(=NC(C)CC)NNc1cccc(C(F)(F)F)c1 (configuration not stated)	–	–	–	–	–	–	·	·
CCn1cc(C(=O)NCc2ccccc2Cl)cn1	–	–	·	–	–	–	·	·
COc1ccc(-n2c(CN3CCC(C)CC3)nc3ccc([N+](=O)[O-])cc3c2=O)c(OC)c1	–	–	–	–	–	–	·	·
CNC(=O)c1nnsc1S(=O)(=O)c1ccc(Cl)cc1	95	–	–	–	59	91	68	98
